# Hsp70 act: Hsp70 transcriptional activation, primary screen; HeLa Hsp70 promoter luciferase reporter, luminescence; scaled: vehicle 0, proteasome-inhibitor control 100%; activation, % at 10 µM; AID 1203; 200,000 tested, 0.04% active;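 active = activation above the mean across all tested compounds plus 3 SD, cutoff set per campaign, cut at about 5.5% in these data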
# S1P3 antagonist: blocks the human S1P3 receptor | 170,000 tested, 0.27% active | CHO S1P3 NFAT-BLA reporter, FRET fluorescence, antagonist mode | AID 485 | Q99500 | inhibition, % at 4.98 µM;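 active = inhibition above the plate cutoff, the mean inhibition of test wells on that plate plus 3 SD, cut at about 28% in these data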;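 note: cells challenged with S1P at its EC80 of 0.8 µM; blue over green emission ratio from cleaved BLA substrate after 4 h stimulation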
# Target sequence (Q99500 whole entry, looked up): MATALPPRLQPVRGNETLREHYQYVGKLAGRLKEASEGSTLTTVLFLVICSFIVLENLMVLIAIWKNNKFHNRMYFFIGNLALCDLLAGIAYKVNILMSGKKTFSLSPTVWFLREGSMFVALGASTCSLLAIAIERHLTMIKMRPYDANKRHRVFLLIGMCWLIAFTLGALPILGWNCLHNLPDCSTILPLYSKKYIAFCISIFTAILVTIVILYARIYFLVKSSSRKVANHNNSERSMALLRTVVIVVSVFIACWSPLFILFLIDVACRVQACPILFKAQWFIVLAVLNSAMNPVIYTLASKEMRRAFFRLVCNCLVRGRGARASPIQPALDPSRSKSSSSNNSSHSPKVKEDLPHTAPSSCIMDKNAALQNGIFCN
# S1P4 antag: human S1P4 receptor antagonism. O95977. inhibition, % at 4.98 µM. S1P4-expressing cells, antagonist mode, reporter read-out. 220,000 tested, 0.26% active; in the data active = inhibition above about 29%
# Dynein transport: dynein cargo transport inhibition. 3617.4 mouse cells, GR-EGFP nuclear translocation imaging; test concentration mostly 20 µM; stimulated with dexamethasone, 1 µM; stronger effect = lower value. z-score, hits read low. 220,000 tested, 0.47% active. AID 1381;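 active = plate z-score of nuclear minus cytoplasmic receptor signal below a set negative limit, without overly bright fluorescence or cell loss, cut at about -3.5 in these data, passing the limit was not always enough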;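 note: z-score of nuclear minus cytoplasmic ring GR-EGFP intensity difference per well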
#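 Buffer or medium – tet-free medium with charcoal-stripped serum · Signal – automated 10x imaging of fixed Hoechst-stained cells · Also added – dexamethasone agonist, 1.0 µM final, for 30 min · Incubation – induction 48 h, compound 1 h, agonist 30 min · Read-out – GR-EGFP nuclear translocation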
# S1P4 agonist: human S1P4 receptor agonism | O95977 | S1P4-expressing cell line, agonist reporter assay | activation, % at 4.98 µM | 220,000 tested, 0.35% active | AID 1509; in the data active = activation above about 11%
# Mdm2 ligase inh: Mdm2 E3 ligase (human) inhibition; Q00987; cell-based MDM2 ubiquitination luciferase reporter, 2 h; 0 = plate control, 100 = twice control, blank-subtracted; signal enhancement, % at 5 µM; AID 1230; 210,000 tested, 0.11% active;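 active = signal enhancement of 30% or more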;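 note: luminescence tracks abundance of the self-degrading MDM2-luciferase fusion protein; higher signal means inhibition of MDM2 E3 ligase activity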
#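 Buffer or medium: Cells held in DMEM | Assay system: Stable mammalian line carrying autodegrading MDM2–luciferase fusion reporter | Quantity: 2000 cells/well | Times: 4 h settle plus 2 h compound, 37 °C | Doses: One concentration, 5 µM, with 0.2% DMSO | Technique: Luminescence with SteadyLite reagent, 15 min at room temperature | Benchmarks: Plate controls and plate blanks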
# Hits are given with their value; – = inactive; · = not tested or not shown. This is a sample that favours compounds with a hit; in the whole collection about 1.3% have one here.
SMILES,Hsp70 act,S1P3 antagonist,S1P4 antag,Dynein transport,S1P4 agonist,Mdm2 ligase inh
CC(Cc1ccccc1)C(=O)Nc1ccccc1 (stereo not given),–,–,–,–,–,·
Cc1ccc(/C=C2/NC(=O)N(Cc3ccc(Br)cc3)C2=O)o1,–,–,–,–,–,32
COc1cc(OC)c(NS(=O)(=O)c2cc(C(=O)OCC(=O)NCC3CCCO3)ccc2OC)cc1Cl (stereo not given),–,–,–,–,–,–
CCOC(=O)c1ccc(Oc2cc(C)nc(Cl)n2)cc1,·,–,–,–,–,–
Cc1cc(NC(=O)c2ccc(Cl)cc2)c(C)cc1O,–,–,–,–,–,–
CC1=C(C(=O)NC(C)CCc2ccccc2)C2(CCC(C)CC2)OC1=O (stereo not given),–,–,–,–,–,36
COc1ccc(S(=O)(=O)Nc2cc(Sc3ncn[nH]3)c(O)c3ccccc23)cc1,–,·,–,-4.5,–,–
CC(C)N(C(=O)COC(=O)CNS(=O)(=O)c1ccccc1F)c1ccccc1,–,–,–,–,–,–
CCOC(=O)c1[nH]c2ccccc2c1NC(=O)CC,–,55,–,–,–,–
COc1ccc(Nc2nc(C(=O)N3CCc4ccccc4C3)cs2)cc1,–,–,–,–,–,33
COc1ccc(C)cc1N1C(=N)/C(=C2/Nc3ccccc3S2)C(c2ccccc2)C1=O (stereo not given),–,–,–,-3.6,–,–
CSc1nsc(/C=C/Nc2ccc(F)cc2)c1C#N,–,–,–,–,–,35
CC1=C(C#N)C(=O)NC(=O)/C1=C\c1ccc(-c2ccc(C)cc2[N+](=O)[O-])o1,–,–,–,–,–,–
O=[N+]([O-])c1ccccc1N/N=C\c1ccccc1Cl,–,·,–,·,–,–
COc1cc(/C=C2\COC/C(=C\c3cc(OC)c(OC)c(OC)c3)C2=O)cc(OC)c1OC,·,–,–,-6.6,–,69
Cc1cc(C)n(-c2nc(NCCCN(C)C)c3c4c(sc3n2)CCCC4)n1,·,–,–,–,–,–
c1ccc2c(NCCCN3CCOCC3)c3ccccc3nc2c1,–,–,–,–,11,–
FC(F)(F)c1cnc(COc2cc(Cl)cc(Cl)c2)c(Cl)c1,·,–,–,–,–,–
N#C/C(=C/c1ccc(Br)o1)C(N)=S,·,–,–,-4.1,–,–
CCOc1ccc(NC(=S)NCCCN2CCOCC2)cc1,–,–,–,–,–,34
CCOCCCN(C(=O)Cn1nnc(-c2ccc(C)o2)n1)C(C(=O)NCC1CCCO1)c1ccc(F)cc1 (stereo not given),·,–,–,–,–,·
CC1(C)CC(=O)C(C2C3=C(CC(C)(C)CC3=O)Oc3ccccc32)C(=O)C1 (stereo not given),·,–,–,–,–,–
O=C(Sc1cccc2cccnc12)c1ccc(F)cc1,–,–,98,–,–,–
Cn1c(CNC(=O)c2ccco2)nnc1SCC(=O)N1c2ccccc2Sc2ccccc21,–,–,–,–,–,30
CC(=O)N1CC=C2C(C#N)=C(N)C(C#N)(C#N)C(CCc3ccccc3)C2C1 (stereo not given),–,–,–,–,–,–
SMILES,Hsp70 act,S1P3 antagonist,S1P4 antag,Dynein transport,S1P4 agonist,Mdm2 ligase inh
COc1ccc(Nc2nc(C(=O)N3CCc4cc(OC)c(OC)cc4C3)cs2)cc1,·,–,–,–,–,·
COc1ccc(N2CCN(CC(=O)Nc3c(C)cc(C)cc3C)CC2)cc1,–,–,–,–,–,–
Cn1c(Cc2nc(-c3cnccn3)no2)nnc1SCC(=O)Nc1ccccc1,·,–,–,–,–,–
CCN(CC)C1=CC2=CC(=C(C#N)C#N)CCC2CC1 (stereo not given),–,–,–,–,–,–
O=C1c2oc3ccc(Br)cc3c(=O)c2C(c2cccnc2)N1Cc1ccco1 (stereo not given),·,95,·,·,·,·
COc1ccc(CCN2C(=NC(=O)CC(C)C)SC3CS(=O)(=O)CC32)cc1OC (stereo not given),·,–,–,–,–,–
O=C(NCc1ccc(F)cc1)c1noc2c1CCCC2,–,–,–,–,–,–
Cc1cc(C)c(C(N)=O)c(Nc2cccc(Cl)c2C)n1,–,55,–,–,–,–
O=C(NC1=NCCS1)c1ccccc1OCc1ccccc1Cl,–,–,–,–,–,–
CCCNc1nc2c(c(=O)n(C)c(=O)n2C)n1Cc1ccc(F)cc1,–,85,–,–,–,–
O=C(COc1ccccc1)Nc1ncccn1,–,·,–,–,–,35

# From PubChem BioAssay
